We go through one compound from ChEMBL document CHEMBL1155077, “Kinesin spindle protein (KSP) inhibitors. 9. Discovery of (2S)-4-(2,5-difluorophenyl)-n-[(3R,4S)-3-fluoro-1-methylpiperidin-4-yl]-2-(hydroxymethyl)-N-methyl-2-phenyl-2,5-dihydro-1H-pyrrole-1-carboxamide (MK-0731) for the treatment of taxane-refractory cancer” (J Med Chem, 2008).

Active and inactive are the calls of the source.

Data set [1] deals with KB-v. As to the kind of experiment: Inhibition of tumor growth in human KB-v cells expressing MDR1 xenografted clr:NU/NU-nuBR mouse assessed as change in tumor volume at 20 mg/kg, ip administered qd x 5 dosing schedule relative to control. Type of data set: functional, organism-based. More on the design: dose 20 mg/kg. The method, boiled down: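 Nude mice bearing contralateral sc KB-3-1 (2.5 million) and KB-v-1 (9 million) flank tumors, 250-500 mm³ at day 13-14, groups of 10-12. Paclitaxel 20 mg/kg/day ip in ethanol/Cremophor/saline (10:10:80), qd × 5. Volumes by calipers, (W² × L)/2, change from initial; % T/C versus control.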

Data set [2] is described as follows: Ratio of IC50 for induction of mitotic arrest in human […] to IC50 for induction of mitotic arrest in […] human KB-V-1 cells. Type of data set: functional. The method, boiled down: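 Phospho-nucleolin mitotic-arrest assay in parental KB-3-1 and MDR1-overexpressing KB-V-1 cells (>500-fold higher MDR1 mRNA). Cells were treated in triplicate for 16 h across 10 000 to 0.1 nM (11-point, half-log series; 0.1% DMSO final). Total nucleolin was bead-captured from lysates and phospho-nucleolin detected by TG3 antibody plus a ruthenium-labelled secondary. Ratio = IC50 (KB-V-1) / IC50 (KB-3-1).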

The test system of data set [3] is A2780. As to the kind of experiment: Induction of mitotic arrest in human A2780 cells […] clr:NU/NU-nuBR mouse assessed as minimum plasma concentration required to induce maximum mitotic arrest after 22 hrs. Type of data set: functional.
In data set [4] the target is Centromere-associated protein E (Homo sapiens, UniProt Q02224). Kind of data set: Inhibition of cloned human CENP-E.
Data set [5] deals with T1, Kinesin-1 heavy chain (Homo sapiens, UniProt P33176).
T1 sequence (P33176 whole entry): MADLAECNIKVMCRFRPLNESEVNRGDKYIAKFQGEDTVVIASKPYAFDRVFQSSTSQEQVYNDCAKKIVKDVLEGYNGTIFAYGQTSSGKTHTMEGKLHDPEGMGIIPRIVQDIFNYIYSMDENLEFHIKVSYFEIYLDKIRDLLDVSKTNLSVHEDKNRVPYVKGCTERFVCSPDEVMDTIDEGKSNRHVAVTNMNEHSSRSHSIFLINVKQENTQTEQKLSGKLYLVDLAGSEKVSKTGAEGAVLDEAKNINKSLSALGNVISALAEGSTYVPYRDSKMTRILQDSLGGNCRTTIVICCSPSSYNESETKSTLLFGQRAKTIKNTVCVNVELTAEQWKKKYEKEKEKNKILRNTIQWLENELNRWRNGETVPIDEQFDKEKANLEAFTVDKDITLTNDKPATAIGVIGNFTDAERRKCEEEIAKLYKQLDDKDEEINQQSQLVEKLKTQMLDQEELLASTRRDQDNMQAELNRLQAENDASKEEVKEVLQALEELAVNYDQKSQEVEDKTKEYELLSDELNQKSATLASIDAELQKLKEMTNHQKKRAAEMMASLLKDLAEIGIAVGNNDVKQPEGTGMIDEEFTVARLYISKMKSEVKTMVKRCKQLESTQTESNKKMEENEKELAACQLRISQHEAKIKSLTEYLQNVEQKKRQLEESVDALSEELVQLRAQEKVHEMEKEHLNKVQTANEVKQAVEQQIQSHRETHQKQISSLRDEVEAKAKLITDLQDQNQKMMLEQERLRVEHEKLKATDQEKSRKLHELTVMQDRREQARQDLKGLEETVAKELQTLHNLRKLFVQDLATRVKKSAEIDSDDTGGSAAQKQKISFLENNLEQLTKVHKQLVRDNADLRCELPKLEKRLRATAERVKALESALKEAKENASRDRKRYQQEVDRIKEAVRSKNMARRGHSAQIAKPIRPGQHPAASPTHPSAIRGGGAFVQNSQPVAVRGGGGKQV
Kind of data set: Inhibition of cloned human uKHC.

In data set [6] the target is Kinesin-like protein KIF14 (Homo sapiens, UniProt Q15058). Kind of data set: Inhibition of cloned human Kif14.
Data set [7] concerns the target T2, Kinesin-like protein KIF2C (Homo sapiens, UniProt Q99661).
T2 sequence (Q99661 whole entry): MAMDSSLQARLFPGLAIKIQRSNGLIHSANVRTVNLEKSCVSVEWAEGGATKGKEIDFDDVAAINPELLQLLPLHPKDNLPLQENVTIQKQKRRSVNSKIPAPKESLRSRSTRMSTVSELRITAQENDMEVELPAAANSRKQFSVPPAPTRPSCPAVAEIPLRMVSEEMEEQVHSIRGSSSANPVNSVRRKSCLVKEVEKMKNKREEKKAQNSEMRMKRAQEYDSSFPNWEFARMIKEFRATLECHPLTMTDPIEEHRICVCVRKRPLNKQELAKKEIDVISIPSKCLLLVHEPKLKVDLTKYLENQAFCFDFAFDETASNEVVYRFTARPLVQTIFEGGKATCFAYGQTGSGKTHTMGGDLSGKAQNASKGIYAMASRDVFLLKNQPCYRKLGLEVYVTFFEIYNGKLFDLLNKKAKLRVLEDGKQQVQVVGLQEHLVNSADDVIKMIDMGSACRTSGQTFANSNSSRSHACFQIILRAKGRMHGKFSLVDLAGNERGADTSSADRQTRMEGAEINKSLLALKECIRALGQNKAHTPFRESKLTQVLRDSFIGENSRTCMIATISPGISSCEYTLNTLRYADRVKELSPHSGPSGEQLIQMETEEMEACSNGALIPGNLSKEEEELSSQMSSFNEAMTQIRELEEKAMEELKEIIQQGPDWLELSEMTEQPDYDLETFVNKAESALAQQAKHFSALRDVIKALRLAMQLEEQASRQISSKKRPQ
Kind of data set: Inhibition of cloned human MCAK.

The nature of data set [8]: Effect on […] formation in human […] cells assessed as mitotic spindles at 50 nM after 16 hrs by fluorescence microscopy. Type of data set: functional. In outline:
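A2780 cells grown in slide chambers, exposed 16 h to 5 or 50 nM compound or 0.1% DMSO. Fixed/permeabilized in PIPES buffer pH 6.8 with Triton X-100 and 4% formaldehyde, blocked with 2% BSA, stained with anti-α-tubulin (DM1, 12 h 4 °C), FITC secondary and Hoechst 33342; spindles viewed by fluorescence microscopy.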

Data set [9] deals with Rattus norvegicus. As to the kind of experiment: Acute toxicity in rat at 15 mg/kg, iv. Type of data set: organism-based. Also noted: dose 15 mg/kg, route intravenous. The note with it: in vivo.
Data set [10] in a line: Clearance in rat at 1 mg/kg, iv. Type of data set: ADME, organism-based. More on the design: dose 1 mg/kg, route intravenous. To be noted: in vivo.
Data set [11] in a line: Half life in rat at 1 mg/kg, iv. More on the design: dose 1 mg/kg, route intravenous. To be noted: in vivo. Type of data set: ADME, organism-based.
Data set [12] is described as follows: Clearance in dog at 0.4 mg/kg, iv. Type of data set: ADME, organism-based, Canis lupus familiaris. More on the design: dose 0.4 mg/kg, route intravenous. The note with it: in vivo.
The nature of data set [13]: Clearance in rhesus monkey at 0.4 mg/kg, iv. Type of data set: ADME, organism-based, Macaca mulatta. More on the design: dose 0.4 mg/kg, route intravenous. The note with it: in vivo.
Data set [14] deals with KB-v. As to the kind of experiment: Inhibition of tumor growth in human KB-v cells expressing MDR1 xenografted clr:NU/NU-nuBR mouse assessed as change in tumor volume at 40 mg/kg, sc administered qd x 1 dosing schedule relative to control. A general note: Xenograft models place foreign cells or tissue in a host animal.
For data set [15], the system named is PTX10. As to the kind of experiment: Inhibition of tumor growth in paclitaxel-resistant human PTX10 cells carries tubulin mutation xenografted clr:NU/NU-nuBR mouse assessed as change in tumor volume at 100 mg/kg, sc administered q4d x 3 dosing schedule relative to control.

Centromere-associated protein E, sequence (Q02224 whole entry): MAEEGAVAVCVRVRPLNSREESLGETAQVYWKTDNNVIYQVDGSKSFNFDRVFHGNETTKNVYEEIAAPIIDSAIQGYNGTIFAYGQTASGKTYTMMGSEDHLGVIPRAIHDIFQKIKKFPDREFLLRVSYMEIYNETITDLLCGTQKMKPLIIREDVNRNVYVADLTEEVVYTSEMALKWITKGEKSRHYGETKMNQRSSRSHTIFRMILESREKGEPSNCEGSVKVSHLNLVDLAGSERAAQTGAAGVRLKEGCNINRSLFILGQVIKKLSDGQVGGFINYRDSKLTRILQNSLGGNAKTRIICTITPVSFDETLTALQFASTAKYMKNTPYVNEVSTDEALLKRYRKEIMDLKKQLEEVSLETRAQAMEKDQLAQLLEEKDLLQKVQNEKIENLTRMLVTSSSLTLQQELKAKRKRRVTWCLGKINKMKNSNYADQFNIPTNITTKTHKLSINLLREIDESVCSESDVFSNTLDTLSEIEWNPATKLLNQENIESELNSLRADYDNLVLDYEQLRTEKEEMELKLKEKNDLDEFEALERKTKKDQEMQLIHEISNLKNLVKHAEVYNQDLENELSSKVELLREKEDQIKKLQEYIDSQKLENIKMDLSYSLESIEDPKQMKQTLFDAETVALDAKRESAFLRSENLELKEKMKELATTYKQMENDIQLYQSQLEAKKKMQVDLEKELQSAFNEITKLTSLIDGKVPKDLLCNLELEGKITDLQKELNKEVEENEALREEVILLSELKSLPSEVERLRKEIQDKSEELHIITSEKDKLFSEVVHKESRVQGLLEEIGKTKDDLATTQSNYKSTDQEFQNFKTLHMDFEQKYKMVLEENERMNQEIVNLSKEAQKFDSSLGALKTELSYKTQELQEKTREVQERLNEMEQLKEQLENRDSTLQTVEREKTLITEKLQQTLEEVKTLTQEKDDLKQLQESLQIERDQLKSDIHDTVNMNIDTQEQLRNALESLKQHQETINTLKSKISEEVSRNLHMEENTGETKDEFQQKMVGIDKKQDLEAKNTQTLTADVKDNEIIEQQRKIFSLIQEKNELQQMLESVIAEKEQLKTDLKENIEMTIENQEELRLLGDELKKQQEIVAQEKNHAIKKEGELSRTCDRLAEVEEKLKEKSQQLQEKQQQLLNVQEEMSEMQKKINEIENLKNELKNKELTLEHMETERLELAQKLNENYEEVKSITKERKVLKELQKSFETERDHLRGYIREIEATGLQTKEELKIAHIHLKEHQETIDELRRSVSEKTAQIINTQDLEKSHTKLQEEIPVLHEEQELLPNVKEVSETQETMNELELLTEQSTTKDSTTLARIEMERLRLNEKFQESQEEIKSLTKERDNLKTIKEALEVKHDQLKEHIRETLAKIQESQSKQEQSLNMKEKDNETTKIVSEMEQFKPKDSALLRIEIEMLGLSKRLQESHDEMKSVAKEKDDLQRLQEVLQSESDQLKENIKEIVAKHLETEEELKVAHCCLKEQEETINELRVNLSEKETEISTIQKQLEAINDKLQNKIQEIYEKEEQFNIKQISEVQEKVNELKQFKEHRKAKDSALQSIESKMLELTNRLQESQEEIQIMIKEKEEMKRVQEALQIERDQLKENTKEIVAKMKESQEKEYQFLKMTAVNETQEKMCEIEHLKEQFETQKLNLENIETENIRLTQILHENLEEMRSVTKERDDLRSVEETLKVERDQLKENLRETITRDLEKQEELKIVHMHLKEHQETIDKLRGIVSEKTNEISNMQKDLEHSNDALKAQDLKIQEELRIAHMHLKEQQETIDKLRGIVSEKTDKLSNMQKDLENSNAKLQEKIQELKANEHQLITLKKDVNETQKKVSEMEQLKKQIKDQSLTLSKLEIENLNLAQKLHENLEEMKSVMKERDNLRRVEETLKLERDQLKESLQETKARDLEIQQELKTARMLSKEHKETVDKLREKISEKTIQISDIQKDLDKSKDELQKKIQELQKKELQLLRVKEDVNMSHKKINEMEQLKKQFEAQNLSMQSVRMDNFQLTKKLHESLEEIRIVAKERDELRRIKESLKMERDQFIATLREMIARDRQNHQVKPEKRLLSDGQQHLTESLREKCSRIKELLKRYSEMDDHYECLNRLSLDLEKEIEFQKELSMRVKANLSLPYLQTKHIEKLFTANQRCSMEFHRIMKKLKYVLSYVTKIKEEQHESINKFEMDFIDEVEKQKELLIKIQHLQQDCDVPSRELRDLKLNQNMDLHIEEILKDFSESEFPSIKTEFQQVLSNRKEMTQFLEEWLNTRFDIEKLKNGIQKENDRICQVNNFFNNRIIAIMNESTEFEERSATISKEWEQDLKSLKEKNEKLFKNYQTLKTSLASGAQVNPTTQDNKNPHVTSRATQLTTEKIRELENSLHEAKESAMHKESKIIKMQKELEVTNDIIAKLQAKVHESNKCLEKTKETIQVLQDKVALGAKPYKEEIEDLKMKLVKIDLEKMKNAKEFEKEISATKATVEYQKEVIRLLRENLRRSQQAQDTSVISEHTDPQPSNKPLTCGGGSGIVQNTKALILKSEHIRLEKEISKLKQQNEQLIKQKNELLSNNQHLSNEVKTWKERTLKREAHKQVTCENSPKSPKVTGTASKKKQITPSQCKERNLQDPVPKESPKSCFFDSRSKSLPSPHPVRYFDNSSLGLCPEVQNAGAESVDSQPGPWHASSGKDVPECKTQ
Kinesin-like protein KIF14, sequence (Q15058 whole entry): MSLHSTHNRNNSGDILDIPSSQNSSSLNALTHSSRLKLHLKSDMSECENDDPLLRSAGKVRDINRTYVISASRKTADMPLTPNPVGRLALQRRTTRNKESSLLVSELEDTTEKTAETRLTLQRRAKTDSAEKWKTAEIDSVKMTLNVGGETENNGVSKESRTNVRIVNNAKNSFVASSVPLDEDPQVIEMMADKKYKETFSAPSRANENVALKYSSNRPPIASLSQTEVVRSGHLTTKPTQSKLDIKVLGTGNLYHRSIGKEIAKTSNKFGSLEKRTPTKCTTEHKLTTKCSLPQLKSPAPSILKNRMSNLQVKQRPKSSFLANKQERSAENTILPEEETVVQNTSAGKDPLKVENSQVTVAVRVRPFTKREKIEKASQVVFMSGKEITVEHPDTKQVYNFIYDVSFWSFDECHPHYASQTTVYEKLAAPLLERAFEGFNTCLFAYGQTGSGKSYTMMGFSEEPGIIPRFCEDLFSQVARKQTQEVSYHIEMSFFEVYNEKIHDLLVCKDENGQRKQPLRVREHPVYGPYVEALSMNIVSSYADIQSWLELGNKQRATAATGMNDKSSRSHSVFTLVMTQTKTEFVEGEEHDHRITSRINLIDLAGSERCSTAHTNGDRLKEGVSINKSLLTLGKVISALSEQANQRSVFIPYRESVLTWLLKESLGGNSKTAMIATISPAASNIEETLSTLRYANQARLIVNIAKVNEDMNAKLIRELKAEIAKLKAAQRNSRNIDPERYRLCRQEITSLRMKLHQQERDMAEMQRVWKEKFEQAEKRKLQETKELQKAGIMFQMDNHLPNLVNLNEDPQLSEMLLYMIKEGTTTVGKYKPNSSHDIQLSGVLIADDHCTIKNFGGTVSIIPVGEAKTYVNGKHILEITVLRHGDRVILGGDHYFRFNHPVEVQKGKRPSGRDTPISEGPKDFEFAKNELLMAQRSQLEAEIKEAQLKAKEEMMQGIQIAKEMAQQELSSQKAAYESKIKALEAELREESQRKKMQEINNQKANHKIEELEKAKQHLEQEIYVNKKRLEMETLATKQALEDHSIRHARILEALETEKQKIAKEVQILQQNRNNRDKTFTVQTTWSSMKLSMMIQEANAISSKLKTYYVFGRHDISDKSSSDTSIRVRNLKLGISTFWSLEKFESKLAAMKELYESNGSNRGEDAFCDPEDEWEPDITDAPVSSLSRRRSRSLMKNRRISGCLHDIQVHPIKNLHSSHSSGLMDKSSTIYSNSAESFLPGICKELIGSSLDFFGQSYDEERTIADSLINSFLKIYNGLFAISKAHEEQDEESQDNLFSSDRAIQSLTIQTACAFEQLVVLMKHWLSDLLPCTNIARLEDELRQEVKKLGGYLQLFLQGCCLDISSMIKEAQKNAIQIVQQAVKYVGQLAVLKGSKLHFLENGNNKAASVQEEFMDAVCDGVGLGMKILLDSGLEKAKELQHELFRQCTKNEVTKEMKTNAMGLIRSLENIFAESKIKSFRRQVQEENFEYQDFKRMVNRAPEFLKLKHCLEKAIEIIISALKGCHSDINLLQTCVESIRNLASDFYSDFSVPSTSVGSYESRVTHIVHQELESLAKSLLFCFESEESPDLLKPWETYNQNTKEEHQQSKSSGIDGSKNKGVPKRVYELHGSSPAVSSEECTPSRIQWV

As a reminder, the EC90 is the concentration needed for an effect of 90%. As a reminder, the IC50 is the midpoint of a concentration-inhibition curve. One may read the clearance as the rate of elimination divided by the concentration. Broadly, the half-life is the time needed for the level to fall by half in the phase considered. Turning to `CN1CC[C@H](N(C)C(=O)N2CC(c3cc(F)ccc3F)=C[C@@]2(CO)c2ccccc2)[C@H](F)C1`, in [1], the outcome was inactive. Besides, the Ratio in [2] is reported as 4.5. For the same compound, in data set [3], the EC90 was determined as 0.094 µM. Besides, the half-inhibitory concentration (IC50) in data set [4], in data set [5], in [6] and in data set [7] was greater than 50 µM each time. Moreover, the results for the Activity in data set [8] and in data set [9] were 90% and “Non-toxic”, respectively. Also, the clearance in data set [10] was determined as 66.7 mL/min/kg; in data set [12], 15.1 mL/min/kg; in [13] it was 23.1 mL/min/kg. This compound gave a half-life in data set [11] of 1 h. Also, the result in [14] and in data set [15] was Active.
